Data set [1] in a line: Cytotoxicity against African green monkey Vero cells assessed as alterations in cell morphology by microscopic analysis. It counts as toxicity, cell-based. The settings on record: chlorocebus sabaeus. In outline:
(§1)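 Compound added to subconfluent cell monolayers in 96-well plates together with virus (CPE reduction assay format); after 3–5 days incubation, cultures inspected by microscopy. MCC taken as compound concentration producing minimal alterations in cell morphology.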

The next data set relates to Human respirovirus 3. As to the kind of experiment: Antiviral activity against Para-influenza-3 virus infected in African green monkey Vero cells assessed as protection against virus-induced cytopathic effect measured after 3 to 5 days by microscopic analysis. It counts as functional, cell-based. To be noted: Human respirovirus 3, Vero. (Damage to the host cells serves as the signal in cytopathic effect assays.)

Data set [2] relates to Mammalian orthoreovirus 1. As to the kind of experiment: Antiviral activity against Reovirus-1 infected in African green monkey Vero cells assessed as protection against virus-induced cytopathic effect measured after 3 to 5 days by microscopic analysis. It counts as functional, cell-based. To be noted: Mammalian orthoreovirus 1, Vero.
A further data set concerns Sindbis virus. Nature of the data set: Antiviral activity against Sindbis virus infected in African green monkey Vero cells assessed as protection against virus-induced cytopathic effect measured after 3 to 5 days by microscopic analysis. It counts as functional, cell-based.
In another data set the test system is Coxsackievirus B4. Nature of the data set: Antiviral activity against Coxsackie virus B4 infected in African green monkey Vero cells assessed as protection against virus-induced cytopathic effect measured after 3 to 5 days by microscopic analysis. It counts as functional, cell-based. To be noted: Enterovirus B.
Data set [3] has as its system Punta Toro virus. As to the kind of experiment: Antiviral activity against Punta Toro virus infected in African green monkey Vero cells assessed as protection against virus-induced cytopathic effect measured after 3 to 5 days by microscopic analysis. In kind it is functional, cell-based.
The test system of the next data set is Yellow fever virus. Nature of the data set: Antiviral activity against Yellow fever virus infected in African green monkey Vero cells assessed as protection against virus-induced cytopathic effect measured after 3 to 5 days by microscopic analysis. In kind it is functional, cell-based.
The nature of data set [4]: Cytotoxicity against human HeLa cells assessed as alterations in cell morphology by microscopic analysis. In kind it is toxicity, cell-based. In outline: as §1
The nature of data set [5]: Cytotoxicity against MDCK cells assessed as alterations in cell morphology by microscopic analysis. In kind it is toxicity, cell-based, Canis lupus familiaris. The settings on record: dog. In outline: as §1
Data set [6] in a line: Cytotoxicity against HEL cells assessed as alterations in cell morphology by microscopic analysis. In kind it is toxicity, cell-based. To be noted: human. In outline:
as §1

Data set [7] in a line: Cytotoxicity against cat CRFK cells assessed as by MTS cell viability assay. It counts as toxicity, cell-based, Felis catus. Background: Tetrazolium dyes change colour on reduction, which living cells bring about.
The nature of data set [8]: Cytotoxicity against human MT4 cells by MTS cell viability assay. In kind it is toxicity, cell-based.
Data set [9] deals with Punta Toro virus. Nature of the data set: Potency index, ratio of Dextran sulphate EC50 to test compound EC50 for Punta Toro virus infected in African green monkey Vero cells. In kind it is functional.
In data set [10] the test system is Punta Toro virus. As to the kind of experiment: Potency index, ratio of mycophenolic acid EC50 to test compound EC50 for Punta Toro virus infected in African green monkey Vero cells. It counts as functional.
In data set [11] the test system is Punta Toro virus. As to the kind of experiment: Potency index, ratio of ribavirin EC50 to test compound EC50 for Punta Toro virus infected in African green monkey Vero cells. In kind it is functional.
The nature of data set [12]: Selectivity index, ratio of MCC for African green monkey Vero cells to EC50 for Punta Toro virus infected in African green monkey Vero cells. It counts as toxicity, cell-based.
The subject of data set [13] is Punta Toro virus. As to the kind of experiment: Antiviral activity against Punta Toro virus infected in African green monkey Vero cells assessed as protection against virus-induced cytopathic effect at 20 uM measured after 3 to 5 days by microscopic analysis. In kind it is functional.
A further data set has as its system Rift Valley fever virus. Nature of the data set: Antiviral activity against RVFV MP-12 infected in African green monkey Vero cells assessed as protection against virus-induced cytopathic effect at 100 uM measured after 3 to 5 days by microscopic analysis. In kind it is functional.
The next data set deals with Human alphaherpesvirus 3. Nature of the data set: Antiviral activity against Varicella zoster virus infected in HEL cells assessed as protection against virus-induced cytopathic effect at 100 uM measured after 3 to 5 days by microscopic analysis. In kind it is functional, cell-based. The settings on record: Human alphaherpesvirus 3, HEL. The method, boiled down: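 HEL fibroblasts, subconfluent, were exposed to compound plus virus together. After 3–5 days CPE was scored microscopically as protection against virus-induced cell damage. EC50 is the concentration giving 50% protection; MCC is the concentration causing minimal morphology change by microscopy.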

By EC50 is commonly meant the concentration that produces a half-maximal response. In general, CC50 refers to the concentration at which the toxic effect on the cells reaches its halfway point. As for `CCCCCCCCCCCC1NC(=O)NC(C)=C1C(=O)OCC` (centres undefined), the MCC in [1] is not below 100 µM; in data set [4], more than 100 µM; in data set [5] it was more than 100 µM; in [6], 100 µM. Moreover, the EC50 in the data set on Human respirovirus 3 was more than 100 µM; in data set [2] it was more than 100 µM; with Sindbis virus, more than 100 µM; in the data set with Coxsackievirus B4, more than 100 µM; in the data set on Punta Toro virus [3], 3 µM; with Yellow fever virus, more than 100 µM. Moreover, the results for the Activity entry in the data set on Punta Toro virus [3], in the data set on Punta Toro virus [13] and in the data set on Rift Valley fever virus were “Dose-dependent effect”, 81% and 40 - 50%, respectively. Moreover, the CC50 in [7] was more than 100 µM; in [8] it was 50 µM. Moreover, the “Ratio EC50” value with Punta Toro virus [9] is on record as 7; in the data set with Punta Toro virus [10] it was 7; in the data set on Punta Toro virus [11], 17. Moreover, in [12], the “Selectivity Index” value is reported as “>= 33”.
On to `CCOC(=O)C1=C(C)NC(=O)NC1/C=C/c1ccccc1` (centres undefined), for which the MCC in data set [1] was 100 µM; in [4] it was not below 100 µM; in [5] it was more than 100 µM; in data set [6], not below 100 µM. Besides, the EC50 (in the data set with Human respirovirus 3; in data set [2]; in the data set with Sindbis virus; in the data set on Coxsackievirus B4; in the data set on Punta Toro virus [3]; with Yellow fever virus) was more than 100 µM in each case. Besides, the EC50 in the data set on Human alphaherpesvirus 3 stood at 57 µM. Also, the CC50 in data set [7] was more than 100 µM; in data set [8] it was more than 125 µM.
Regarding `CCOC(=O)C1=C(C)NC(=O)NC1`, the MCC in [1], in [4], in data set [5] and in data set [6] was more than 100 µM throughout. Also, the EC50 (with Human respirovirus 3; in [2]; with Sindbis virus; in the data set on Coxsackievirus B4; with Punta Toro virus [3]; in the data set on Yellow fever virus) was more than 100 µM each time. Besides, the half-maximal cytotoxic concentration (CC50) in data set [7] is more than 100 µM; in [8], more than 125 µM.
Turning to `CCOC(=O)C1=C(C)NC(=O)NC1c1cccs1` (centres undefined), the MCC in data set [1], in data set [4], in [5] and in data set [6] was more than 100 µM in each case. Further, the EC50 (in the data set with Human respirovirus 3; in data set [2]; with Sindbis virus; in the data set on Coxsackievirus B4; in the data set with Punta Toro virus [3]; in the data set with Yellow fever virus) was more than 100 µM in each case. Moreover, the figures for the CC50 in [7] and in data set [8] were more than 100 µM and more than 125 µM, respectively.
For `CCOC(=O)C1C2NC(=O)NC1(C)Oc1ccccc12` (centres undefined), the MCC in data set [1], in data set [4], in data set [5] and in data set [6] was more than 100 µM throughout. Moreover, the EC50 (in the data set on Human respirovirus 3; in data set [2]; in the data set on Sindbis virus; in the data set on Coxsackievirus B4; with Punta Toro virus [3]; in the data set with Yellow fever virus) was more than 100 µM each time. The CC50 in data set [7] was more than 100 µM; in [8], more than 125 µM.
In the case of `NC(=O)c1ncn([C@@H]2O[C@H](CO)[C@@H](O)[C@H]2O)n1` [RIBAVIRIN], in data set [1], the MCC is more than 250 µM. Also, the half-maximal effective concentration (EC50) is 112 µM in the data set on Human respirovirus 3; more than 250 µM in data set [2]; more than 250 µM with Sindbis virus; more than 250 µM in the data set with Coxsackievirus B4; 50 µM with Punta Toro virus [3].
For the compound `CCOC(=O)C1=C(C)NC(=O)NC1c1ccc(OC)cc1` (centres undefined), the EC50 in [2] was more than 100 µM. Moreover, the MCC in [4] and in [5] was more than 100 µM each time.
Take `CCOC(=O)C1=C(C)NC(=O)NC1CC(C)C` (centres undefined): the MCC in data set [1], in data set [4], in data set [5] and in [6] was more than 100 µM throughout. The EC50 (in the data set on Human respirovirus 3; in [2]; in the data set on Sindbis virus; in the data set with Coxsackievirus B4; in the data set on Punta Toro virus [3]; with Yellow fever virus) was more than 100 µM throughout. The CC50 in [7] was more than 100 µM; in [8] it was more than 125 µM.
Consider `CCOC(=O)C1=C(C)NC(=O)NC1c1ccccc1` (centres undefined), for which the EC50 (with Human respirovirus 3; in [2]) was more than 100 µM each time. Besides, the MCC in [4] and in [5] was more than 100 µM in each case.
In the case of `CCOC(=O)C1=C(C)NC(=O)NC1c1ccc(N(C)C)cc1` (centres undefined), the MCC in data set [1] is 100 µM; in [4], more than 100 µM; in data set [5], more than 100 µM; in data set [6], more than 100 µM. Moreover, the half-maximal effective concentration (EC50) (in the data set with Human respirovirus 3; in data set [2]; in the data set with Sindbis virus; in the data set with Coxsackievirus B4; in the data set with Punta Toro virus [3]; in the data set on Yellow fever virus) was more than 100 µM in each case. Also, the results for the cytotoxic concentration (CC50) in [7] and in data set [8] were more than 100 µM and more than 125 µM, respectively.
Turning to `CCOC(=O)C1=C(C)NC(=O)NC1c1ccccc1Cl` (centres undefined), the MCC in [1], in data set [4], in data set [5] and in data set [6] was more than 100 µM each time. For the same compound, the EC50 (in the data set on Human respirovirus 3; in data set [2]; in the data set with Sindbis virus; with Coxsackievirus B4; in the data set on Punta Toro virus [3]; in the data set with Yellow fever virus) was more than 100 µM in each case. Moreover, the CC50 in data set [7] is more than 100 µM; in data set [8], 96 µM.
With `COc1c(C)c2c(c(O)c1C/C=C(\C)CCC(=O)O)C(=O)OC2` [MYCOPHENOLIC ACID], in [1], the MCC is more than 100 µM. The concentration giving a half-maximal response (EC50) in the data set on Human respirovirus 3 was 0.8 µM; in [2] it was 1.8 µM; with Sindbis virus, 4 µM; in the data set with Coxsackievirus B4 it was more than 250 µM; in the data set on Punta Toro virus [3], 20 µM; in the data set with Yellow fever virus it was 4 µM.
As for `CCOC(=O)C1=C(C)NC(=O)NC1c1ccc(Cl)cc1` (centres undefined), the MCC in data set [4], in [5] and in data set [6] was more than 100 µM each time.
Regarding `CCOC(=O)C1=C(C)NC(=O)NC1C` (centres undefined), the MCC in data set [1], in [4], in data set [5] and in data set [6] was more than 100 µM each time. The EC50 (in the data set with Human respirovirus 3; in data set [2]; with Sindbis virus; in the data set on Coxsackievirus B4; with Punta Toro virus [3]; with Yellow fever virus) was more than 100 µM throughout. The CC50 in data set [7] was more than 100 µM; in [8], more than 125 µM.
As to `CCOC(=O)C1=C(C)NC(=O)NC1c1ccc(O)cc1` (centres undefined), the MCC in [1], in [4], in data set [5] and in [6] was more than 100 µM throughout. In addition, the EC50 (in the data set on Human respirovirus 3; in data set [2]; in the data set with Sindbis virus; with Coxsackievirus B4; with Punta Toro virus [3]; with Yellow fever virus) was more than 100 µM each time. In addition, the half-maximal cytotoxic concentration (CC50) in data set [7] was more than 100 µM; in data set [8], more than 125 µM.
In the case of `CCOC(=O)C1=C(C)NC(=O)NC1c1ccc(Br)cc1` (centres undefined), the MCC in data set [4], in [5] and in [6] was more than 100 µM each time.
